ChEMBL document CHEMBL3259544, “α-Ketoheterocycle inhibitors of fatty acid amide hydrolase: exploration of conformational constraints in the acyl side chain” (Bioorg Med Chem, 2014)

What was measured:
[1] = biological target: T1, Fatty-acid amide hydrolase 1 (Rattus norvegicus, UniProt P97612); test: Inhibition of rat recombinant FAAH expressed in Escherichia coli using [14C]oleamide as substrate assessed as oleic acid formation by Dixon plot analysis
T1 sequence (P97612 whole entry): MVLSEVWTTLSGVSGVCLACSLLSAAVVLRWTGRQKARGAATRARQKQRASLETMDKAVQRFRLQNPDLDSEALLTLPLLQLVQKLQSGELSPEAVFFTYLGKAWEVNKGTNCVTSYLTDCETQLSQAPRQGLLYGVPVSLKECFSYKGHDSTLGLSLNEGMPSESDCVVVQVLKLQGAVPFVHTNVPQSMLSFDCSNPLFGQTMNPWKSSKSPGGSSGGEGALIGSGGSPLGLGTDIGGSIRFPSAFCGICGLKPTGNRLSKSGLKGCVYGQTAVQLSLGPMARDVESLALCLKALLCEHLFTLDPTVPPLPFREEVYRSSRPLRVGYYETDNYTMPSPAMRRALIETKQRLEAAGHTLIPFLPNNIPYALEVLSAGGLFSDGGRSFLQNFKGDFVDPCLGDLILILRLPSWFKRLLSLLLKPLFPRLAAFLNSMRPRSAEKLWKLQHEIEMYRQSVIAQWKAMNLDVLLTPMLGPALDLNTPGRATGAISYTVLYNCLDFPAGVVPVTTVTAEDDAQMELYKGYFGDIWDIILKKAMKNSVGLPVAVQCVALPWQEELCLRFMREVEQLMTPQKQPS

Monoglyceride lipase = biological target: T2, Monoglyceride lipase (Mus musculus, UniProt O35678); test: Inhibition of mouse brain MAGL incubated for 10 mins prior to rhodamine-tagged fluorophosphonate addition measured after 10 mins by SDS-PAGE
T2 sequence (O35678 whole entry): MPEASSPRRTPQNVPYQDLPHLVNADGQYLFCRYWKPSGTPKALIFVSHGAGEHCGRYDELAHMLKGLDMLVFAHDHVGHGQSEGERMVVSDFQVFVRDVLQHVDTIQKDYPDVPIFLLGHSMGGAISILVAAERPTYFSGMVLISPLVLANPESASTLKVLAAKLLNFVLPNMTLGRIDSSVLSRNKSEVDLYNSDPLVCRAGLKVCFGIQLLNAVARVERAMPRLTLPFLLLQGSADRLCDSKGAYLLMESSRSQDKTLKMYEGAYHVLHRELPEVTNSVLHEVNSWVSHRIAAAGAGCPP
Method in brief: (§1)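 Mouse brain tissue was Dounce-homogenized in PBS pH 7.5, cleared at 1,400 g for 5 min, then split at 64,000 g for 45 min into soluble and membrane fractions. Proteome at 1 mg/mL in PBS was preincubated with inhibitor from DMSO stock for 10 min, then exposed to FP-rhodamine at 100 nM for 10 min at 25 °C. Gel bands were scanned and integrated relative to a DMSO control. IC50 came from dose-response curves, three trials per concentration.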

[2] = biological target: T3, Monoacylglycerol lipase ABHD6 (Mus musculus, UniProt Q8R2Y0); test: Inhibition of mouse brain ABHD6 incubated for 10 mins prior to rhodamine-tagged fluorophosphonate addition measured after 10 mins by SDS-PAGE; assay type: tissue-based; method in brief: as §1
T3 sequence (Q8R2Y0 whole entry): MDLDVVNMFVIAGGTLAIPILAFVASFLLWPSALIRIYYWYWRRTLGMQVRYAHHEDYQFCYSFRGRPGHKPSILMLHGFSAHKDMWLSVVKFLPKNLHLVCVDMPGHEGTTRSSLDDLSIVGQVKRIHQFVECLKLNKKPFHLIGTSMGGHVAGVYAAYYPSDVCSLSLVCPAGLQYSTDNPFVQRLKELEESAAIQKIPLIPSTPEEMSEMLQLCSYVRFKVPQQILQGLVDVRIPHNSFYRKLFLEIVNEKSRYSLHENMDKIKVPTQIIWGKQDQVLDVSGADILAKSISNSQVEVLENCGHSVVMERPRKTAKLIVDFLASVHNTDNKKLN

Mus musculus [3] = species: Mus musculus; test: Selectivity ratio of IC50 for mouse brain MAGL to mouse brain FAAH
Mus musculus [4] = species: Mus musculus; test: Selectivity ratio of IC50 for mouse brain ABHD6 to mouse brain FAAH
[5] = biological target: T4, Fatty-acid amide hydrolase 1 (Mus musculus, UniProt O08914); test: Inhibition of mouse brain FAAH incubated for 10 mins prior to rhodamine-tagged fluorophosphonate addition measured after 10 mins by SDS-PAGE; method in brief: as §1
T4 sequence (O08914 whole entry): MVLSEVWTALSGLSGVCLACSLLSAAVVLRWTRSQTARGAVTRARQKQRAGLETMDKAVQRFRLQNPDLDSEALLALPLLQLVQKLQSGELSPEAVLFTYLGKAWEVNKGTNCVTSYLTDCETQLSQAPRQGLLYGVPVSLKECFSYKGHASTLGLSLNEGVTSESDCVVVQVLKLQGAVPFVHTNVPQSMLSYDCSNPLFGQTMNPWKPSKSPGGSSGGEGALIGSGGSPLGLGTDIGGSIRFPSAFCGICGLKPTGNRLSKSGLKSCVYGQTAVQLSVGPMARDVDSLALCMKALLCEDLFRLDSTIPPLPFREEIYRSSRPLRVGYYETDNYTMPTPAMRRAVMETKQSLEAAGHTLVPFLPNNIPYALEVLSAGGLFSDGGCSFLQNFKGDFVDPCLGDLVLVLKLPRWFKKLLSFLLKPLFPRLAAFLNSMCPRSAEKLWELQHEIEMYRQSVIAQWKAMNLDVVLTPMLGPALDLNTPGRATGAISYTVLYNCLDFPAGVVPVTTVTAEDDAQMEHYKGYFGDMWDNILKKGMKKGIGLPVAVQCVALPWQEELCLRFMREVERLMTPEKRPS

Mus musculus [6] = species: Mus musculus; test: Selectivity ratio of IC50 for mouse brain KIAA1363 to mouse brain FAAH
[7] = biological target: T5, Neutral cholesterol ester hydrolase 1 (Mus musculus, UniProt Q8BLF1); test: Inhibition of mouse brain KIAA1363 incubated for 10 mins prior to rhodamine-tagged fluorophosphonate addition measured after 10 mins by SDS-PAGE; method in brief: as §1
T5 sequence (Q8BLF1 whole entry): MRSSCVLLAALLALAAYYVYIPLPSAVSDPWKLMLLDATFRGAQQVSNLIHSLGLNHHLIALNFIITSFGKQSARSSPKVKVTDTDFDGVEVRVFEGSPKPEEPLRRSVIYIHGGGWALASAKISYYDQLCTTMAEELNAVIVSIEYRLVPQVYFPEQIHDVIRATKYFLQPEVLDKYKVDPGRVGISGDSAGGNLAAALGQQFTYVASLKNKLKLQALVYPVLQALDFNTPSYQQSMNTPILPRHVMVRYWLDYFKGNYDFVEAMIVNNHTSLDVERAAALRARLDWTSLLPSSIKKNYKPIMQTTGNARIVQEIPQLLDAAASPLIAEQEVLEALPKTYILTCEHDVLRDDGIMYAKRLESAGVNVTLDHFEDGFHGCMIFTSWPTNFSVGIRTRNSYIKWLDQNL

[8] = biological target: T6, Fatty-acid amide hydrolase 1 (Homo sapiens, UniProt O00519); test: Reversible inhibition of FAAH (unknown origin)
T6 sequence (O00519 whole entry): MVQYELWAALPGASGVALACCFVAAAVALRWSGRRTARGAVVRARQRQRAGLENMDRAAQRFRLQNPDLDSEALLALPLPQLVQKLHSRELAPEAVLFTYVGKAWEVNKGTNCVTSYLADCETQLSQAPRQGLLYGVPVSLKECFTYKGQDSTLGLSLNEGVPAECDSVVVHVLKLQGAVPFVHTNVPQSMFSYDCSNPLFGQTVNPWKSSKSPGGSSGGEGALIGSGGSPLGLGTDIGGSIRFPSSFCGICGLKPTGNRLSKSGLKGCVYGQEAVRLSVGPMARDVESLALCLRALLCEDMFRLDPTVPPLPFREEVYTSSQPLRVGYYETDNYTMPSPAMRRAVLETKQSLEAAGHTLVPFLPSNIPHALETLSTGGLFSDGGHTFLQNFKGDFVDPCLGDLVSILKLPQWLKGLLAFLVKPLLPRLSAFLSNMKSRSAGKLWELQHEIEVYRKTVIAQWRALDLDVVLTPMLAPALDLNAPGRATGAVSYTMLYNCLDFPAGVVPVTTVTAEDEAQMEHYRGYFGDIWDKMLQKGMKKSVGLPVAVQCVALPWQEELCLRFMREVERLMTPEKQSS

O=C(c1ncco1)[C@H]1COc2cc(OCc3ccccc3)ccc2C1
Ki [1]: 20 nM

O=C(c1ncco1)C1CCc2cc(Oc3ccccc3)ccc2O1 (single isomer, unassigned; enantiomer 2)
Ki [1]: 31 nM

O=C(c1ncc(-c2ccccn2)o1)[C@@H]1COc2cc(Oc3ccccc3)ccc2C1
IC50 (Monoglyceride lipase): > 100000 nM
IC50 [2]: > 100000 nM
Ratio IC50 (Mus musculus [3]): > 200
Ki [1]: 27 nM
Ratio IC50 (Mus musculus [4]): > 200
IC50 [5]: 460 nM
Ratio IC50 (Mus musculus [6]): > 200
IC50 [7]: > 100000 nM

O=C(c1ncc(-c2ccccn2)o1)[C@H]1COc2cc(OCc3ccccc3)ccc2C1
Ki [1]: 18 nM

O=C(c1ncco1)C1COc2cc(Oc3ccccc3)ccc2C1 (racemic)
Ki [1]: 33 nM

O=C(c1ncc(-c2ccccn2)o1)[C@H]1COc2cc(Oc3ccccc3)ccc2C1
IC50 (Monoglyceride lipase): > 100000 nM
IC50 [2]: > 100000 nM
Ratio IC50 (Mus musculus [3]): > 200
Ki [1]: 18 nM
Ratio IC50 (Mus musculus [4]): > 200
IC50 [5]: 90 nM
Ratio IC50 (Mus musculus [6]): > 200
IC50 [7]: > 100000 nM

COC(=O)c1cccc(-c2cnc(C(=O)C3CCc4cc(Oc5ccccc5)ccc4O3)o2)n1 (single isomer, unassigned; enantiomer 1)
Ki [1]: 94 nM

O=C(c1ncco1)[C@H]1COc2cc(-c3ccccc3)ccc2C1
Ki [1]: 20 nM

O=C(c1ncc(-c2ccccn2)o1)[C@@H]1COc2cc(OCc3ccccc3)ccc2C1
Ki [1]: 17 nM

COC(=O)c1cccc(-c2cnc(C(=O)[C@H]3COc4cc(Oc5ccccc5)ccc4C3)o2)n1
Ki [1]: 41 nM

O=C(c1ncco1)[C@@H]1COc2cc(-c3ccccc3)ccc2C1
Ki [1]: 32 nM

CCCCCCC(C)OC(=O)C(Br)C(C)=O (configuration not stated)
Ki [8]: 800 nM

O=C(c1ncc(I)o1)[C@H]1COc2cc(Oc3ccccc3)ccc2C1
Ki [1]: 20 nM

O=C(c1ncc(-c2ccccn2)o1)C1CCc2cc(Oc3ccccc3)ccc2O1 (single isomer, unassigned; enantiomer 2) [listing 1 of 2 here]
Ratio IC50 (Mus musculus [3]): > 200
Ratio IC50 (Mus musculus [4]): > 200
Ratio IC50 (Mus musculus [6]): > 200

O=C(c1ncc(-c2ccccn2)o1)[C@@H]1COc2cc(-c3ccccc3)ccc2C1
Ki [1]: 11 nM

O=C(c1ncc(-c2ccccn2)o1)C1COc2cc(OCc3ccccc3)ccc2C1 (racemic)
Ki [1]: 17 nM

O=C(c1ncc(-c2ccccn2)o1)[C@H]1CCc2cc(Oc3ccccc3)ccc2C1
Ki [1]: 4.4 nM

COC(=O)c1cccc(-c2cnc(C(=O)C3CCc4cc(Oc5ccccc5)ccc4O3)o2)n1 (single isomer, unassigned; enantiomer 2)
Ki [1]: 210 nM

COC(=O)c1cccc(-c2cnc(C(=O)[C@@H]3COc4cc(Oc5ccccc5)ccc4C3)o2)n1
Ki [1]: 333 nM

O=C(c1ncc(-c2ccccn2)o1)C1CCc2cc(Oc3ccccc3)ccc2O1 (single isomer, unassigned; enantiomer 2) [listing 2 of 2 here]
IC50 (Monoglyceride lipase): > 100000 nM
IC50 [2]: > 100000 nM
Ki [1]: 120 nM
IC50 [5]: 50 nM
IC50 [7]: > 100000 nM

O=C(c1ncco1)C1CCc2cc(Oc3ccccc3)ccc2O1 (single isomer, unassigned; enantiomer 1)
Ki [1]: 17 nM

O=C(c1ncc(-c2ccccn2)o1)C1CCc2cc(Oc3ccccc3)ccc2O1 (single isomer, unassigned) [listing 1 of 2 here]
Ratio IC50 (Mus musculus [3]): > 200
Ratio IC50 (Mus musculus [4]): > 200
Ratio IC50 (Mus musculus [6]): > 200

O=C(c1ncco1)[C@@H]1COc2cc(OCc3ccccc3)ccc2C1
Ki [1]: 16 nM

O=C(c1ncc(-c2ccccn2)o1)C1CCc2cc(Oc3ccccc3)ccc2O1 (single isomer, unassigned) [listing 2 of 2 here]
IC50 (Monoglyceride lipase): > 100000 nM
IC50 [2]: > 100000 nM
Ki [1]: 36 nM
IC50 [5]: 70 nM
IC50 [7]: > 100000 nM

O=C(c1ncc(I)o1)[C@@H]1COc2cc(Oc3ccccc3)ccc2C1
Ki [1]: 31 nM

O=C(c1ncc(-c2ccccn2)o1)[C@H]1COc2cc(-c3ccccc3)ccc2C1
Ki [1]: 23 nM
